Results published in ChEMBL document CHEMBL3425438, “Investigation of (E)-3-[4-(2-Oxo-3-aryl-chromen-4-yl)oxyphenyl]acrylic Acids as Oral Selective Estrogen Receptor Down-Regulators” (J Med Chem, 2015).
In brackets after ≈: the same amount, converted by molar mass.

How the values were obtained:
[1] = molecular target: Voltage-gated inwardly rectifying potassium channel KCNH2 (Homo sapiens, UniProt Q12809); assay: Inhibition of hERG channel by electrophysiology; assay type: toxicity
[2] = Dissociation constant, pKa of the compound by potentiometric analysis […] phenol; assay type: physicochemical
How it was run: (§1)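 pKa (acid and phenol) by potentiometric titration.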

[3] = Volume of distribution at steady state in Alderley Park Han Wistar rat at 0.5 mg/kg, iv; assay type: ADME, organism-based; design: dose 0.5 mg/kg, route intravenous; conditions: in vivo, read-out: Vdss
How it was run: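 Fed CD-1 mice or Alderley Park Han Wistar rats, two animals per study; IV 0.5 mg/kg as aqueous solution of DMSO and cyclodextrin; clearance and Vss derived.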

[4] = Intrinsic clearance in mouse hepatocytes measured per 10^6 cells; assay type: ADME, cell-based, Hepatocyte; conditions: read-out: CLH
[5] = molecular target: T1, Estrogen receptor (Homo sapiens, UniProt P03372); assay: Binding affinity to ER alpha (unknown origin) by LanthaScreen TR-FRET competitive binding assay
T1 sequence (P03372 whole entry): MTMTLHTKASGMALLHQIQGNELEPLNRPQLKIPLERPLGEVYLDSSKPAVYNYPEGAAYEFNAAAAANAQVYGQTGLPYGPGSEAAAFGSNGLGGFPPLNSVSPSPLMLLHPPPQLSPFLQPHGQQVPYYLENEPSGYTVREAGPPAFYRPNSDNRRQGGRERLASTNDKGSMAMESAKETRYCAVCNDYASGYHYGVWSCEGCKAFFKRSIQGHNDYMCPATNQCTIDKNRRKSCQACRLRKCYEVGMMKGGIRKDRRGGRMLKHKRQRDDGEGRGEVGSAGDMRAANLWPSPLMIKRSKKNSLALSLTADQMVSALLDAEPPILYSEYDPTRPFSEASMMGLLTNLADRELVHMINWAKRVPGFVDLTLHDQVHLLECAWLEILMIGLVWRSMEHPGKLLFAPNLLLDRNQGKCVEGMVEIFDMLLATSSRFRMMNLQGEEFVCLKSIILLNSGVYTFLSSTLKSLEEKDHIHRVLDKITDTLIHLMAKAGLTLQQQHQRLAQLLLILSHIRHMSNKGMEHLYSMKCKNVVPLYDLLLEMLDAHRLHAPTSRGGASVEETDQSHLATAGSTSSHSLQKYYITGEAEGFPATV
How it was run: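 LanthaScreen TR-FRET ERα competitive binding; 12-point half-log concentration response; TR-FRET emission ratio read on microplate reader; IC50 reported.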

[6] = Free plasma concentration in mouse by LC-UV-MS analysis; assay type: ADME, cell-free
How it was run: (§2)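 Equilibrium dialysis in plasma of the matching species at 37 °C; free and bound concentrations quantified by LC-UV-MS; reported as % free.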

[7] = molecular target: T1, Estrogen receptor; assay: Antagonist activity at ER alpha in human MCF7 cells assessed as inhibition of estradiol-induced PR expression treated for 24 hrs after incubation with estradiol for 30 mins by laser scanning imaging cytometer analysis; assay type: cell-based
[8] = Oral bioavailability in Alderley Park Han Wistar rat at 50 mg/kg using HPMC/tween suspension; assay type: ADME, organism-based; conditions: in vivo
How it was run: (§3)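 Fed Han Wistar rats, two per study; oral HPMC/tween suspension at 1, 5 or 50 mg/kg as stated per line; IV reference 0.5 mg/kg in aqueous DMSO/cyclodextrin.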

[9] = molecular target: T1, Estrogen receptor; assay: Suppression of ER alpha in human MCF7 cells after 24 hrs by immunostaining analysis; assay type: cell-based
[10] = Free plasma concentration in human by LC-UV-MS analysis; assay type: ADME, cell-free; how it was run: as §2
[11] = test system: MCF7; assay: Inhibition of cell proliferation in human MCF7 cells after 7 days by laser scanning imaging cytometer analysis; assay type: functional, cell-based; conditions: MCF7, 168 h
How it was run: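 MCF-7 cells plated in reduced-serum medium the day before; concentration response for 7 days; cell number by nucleic acid stain, read on laser scanning imaging cytometer; EC50 for decrease in proliferation.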

[12] = Octanol-buffer partition coefficient, log D of the compound at ratio of 1:100 at pH 7.4 by shake-flask method; assay type: physicochemical
[13] = Apparent permeability from apical to basolateral side in human Caco2 cells; assay type: ADME, cell-based; conditions: Caco-2
[14] = Free plasma concentration in rat by LC-UV-MS analysis; assay type: ADME, cell-free; how it was run: as §2
[15] = Intrinsic clearance in human hepatocytes measured per 10^6 cells; assay type: ADME, cell-based, Hepatocyte; conditions: read-out: CLH
[16] = Intrinsic clearance in rat hepatocytes measured per 10^6 cells; assay type: ADME, cell-based, Hepatocyte; conditions: read-out: CLH
[17] = Thermodynamic solubility of the compound in 0.1 M aqueous phosphate buffer at 25 degC at pH 7.4 after 24 hrs; assay type: physicochemical; conditions: read-out: Therm_solubility
[18] = Clearance in Alderley Park Han Wistar rat at 0.5 mg/kg, iv; assay type: ADME, organism-based; design: dose 0.5 mg/kg, route intravenous; conditions: in vivo
[19] = Drug metabolism in rat hepatocytes assessed as formation of glucuronide conjugates by LC-UV-MS analysis; assay type: ADME, cell-based, Hepatocyte
[20] = Drug metabolism in rat hepatocytes assessed as oxidation metabolite formation by LC-UV-MS analysis; assay type: ADME, cell-based, Hepatocyte
[21] = Oral bioavailability in Alderley Park Han Wistar rat at 1 mg/kg using HPMC/tween suspension; assay type: ADME, organism-based; conditions: in vivo; how it was run: as §3
[22] = Dissociation constant, pKa of the compound by potentiometric analysis; assay type: physicochemical; how it was run: as §1
[23] = molecular target: T1, Estrogen receptor; assay: Agonist activity at ER alpha in human MCF7 cells assessed as PR gene expression after 24 hrs by laser scanning imaging cytometer analysis; assay type: cell-based; conditions: read-out: IC50 (the source's name)

Sequence of Voltage-gated inwardly rectifying potassium channel KCNH2 (Q12809 whole entry): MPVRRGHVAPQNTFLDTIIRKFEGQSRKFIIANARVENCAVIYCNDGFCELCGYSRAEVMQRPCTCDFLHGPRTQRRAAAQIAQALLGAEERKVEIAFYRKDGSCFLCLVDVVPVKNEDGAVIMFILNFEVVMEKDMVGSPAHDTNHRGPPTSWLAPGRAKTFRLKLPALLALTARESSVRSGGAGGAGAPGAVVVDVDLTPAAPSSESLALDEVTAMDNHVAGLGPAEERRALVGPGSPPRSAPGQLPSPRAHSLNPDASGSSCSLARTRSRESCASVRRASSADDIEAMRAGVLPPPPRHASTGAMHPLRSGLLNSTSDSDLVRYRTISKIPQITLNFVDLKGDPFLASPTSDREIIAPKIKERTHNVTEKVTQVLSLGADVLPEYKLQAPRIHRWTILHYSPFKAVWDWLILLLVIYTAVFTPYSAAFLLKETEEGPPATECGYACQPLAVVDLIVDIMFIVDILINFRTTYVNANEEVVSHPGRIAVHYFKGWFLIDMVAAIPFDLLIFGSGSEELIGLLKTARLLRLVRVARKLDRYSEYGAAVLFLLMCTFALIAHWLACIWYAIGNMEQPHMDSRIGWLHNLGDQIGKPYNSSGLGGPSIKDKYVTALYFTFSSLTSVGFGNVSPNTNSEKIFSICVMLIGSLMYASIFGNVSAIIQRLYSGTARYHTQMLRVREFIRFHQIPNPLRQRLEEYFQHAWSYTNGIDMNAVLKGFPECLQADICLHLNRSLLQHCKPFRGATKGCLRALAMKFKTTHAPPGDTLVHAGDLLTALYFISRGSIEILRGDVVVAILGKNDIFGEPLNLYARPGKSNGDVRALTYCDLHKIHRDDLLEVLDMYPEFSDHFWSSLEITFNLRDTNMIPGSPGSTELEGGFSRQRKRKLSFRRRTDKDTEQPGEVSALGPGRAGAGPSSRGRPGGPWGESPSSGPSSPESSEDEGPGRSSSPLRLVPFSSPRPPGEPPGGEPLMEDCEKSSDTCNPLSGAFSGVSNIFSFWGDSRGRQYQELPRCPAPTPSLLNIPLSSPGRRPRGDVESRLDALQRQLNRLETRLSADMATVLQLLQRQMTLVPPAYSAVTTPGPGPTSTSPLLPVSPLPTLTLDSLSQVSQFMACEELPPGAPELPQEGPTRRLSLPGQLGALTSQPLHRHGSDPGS

In the case of Cc1cc(OC(F)(F)F)ccc1-c1c(Oc2ccc(/C=C/C(=O)O)cc2)c2ccc(O)cc2oc1=O, the IC50 [1] is reported as > 100000 nM, the pKa [2] is reported as 8.2 and the Vd [3] is reported as 0.7 L/kg. For the same compound, the hepatocyte CLint [4] was 9 µL/min/1e6 cells, the IC50 [5] was 0.5 nM and the fraction unbound [6] was 0.0084. The IC50 [7] was 3.9 nM, the bioavailability [8] was 0% and the IC50 [9] was 2.7 nM. The fraction unbound [10] was 0.0012, the EC50 [11] was < 0.1 nM and the logD [12] was 2.1. The Papp A→B [13] was 15 ×10⁻⁶ cm/s, the fraction unbound [14] was 0.0037 and the hepatocyte CLint [15] was 11 µL/min/1e6 cells. For the same compound, the hepatocyte CLint [16] was 41 µL/min/1e6 cells, the solubility thermodynamic at 24 h [17] was 97 µM (≈ 48.3 µg/mL) and the clearance [18] was 38 mL/min/kg.
For Cc1cc(F)ccc1-c1c(Cc2ccc(/C=C/C(=O)O)cc2)c2c(F)cc(O)cc2oc1=O, the pKa [2] was 7.2, the Drug metabolism [19] was “metabolite_detected” and the IC50 [5] was 1.3 nM. For the same compound, the IC50 [9] was 55 nM, the logD [12] was 1.6 and the hepatocyte CLint [15] was 14 µL/min/1e6 cells. For the same compound, the hepatocyte CLint [16] was 69 µL/min/1e6 cells.
In the case of Cc1cc(F)ccc1-c1c(Oc2ccc(/C=C/C(=O)O)cc2)c2cc(F)c(O)cc2oc1=O, the pKa [2] is reported as 5.8, the IC50 [5] is reported as 7.4 nM and the IC50 [9] is reported as > 3000 nM. It also gave a logD [12] of 0.8, a hepatocyte CLint [15] of 28 µL/min/1e6 cells and a hepatocyte CLint [16] of 84 µL/min/1e6 cells.
Compound Cc1cc(F)ccc1-c1c(Oc2ccc(/C=C/C(=O)O)cc2)c2ccc(O)c(F)c2oc1=O has a pKa [2] of 6.1, an IC50 [5] of 3.2 nM and an IC50 [9] of 509 nM. The logD [12] was 0.6, the hepatocyte CLint [15] was 11 µL/min/1e6 cells and the hepatocyte CLint [16] was 33 µL/min/1e6 cells.
For Cc1c(O)ccc2c(Cc3ccc(/C=C/C(=O)O)cc3)c(-c3ccc(OC(F)(F)F)cc3)c(=O)oc12, the pKa [2] was 8.5, the IC50 [5] was 280 nM and the IC50 [9] was 5840 nM. The logD [12] was 3.4, the hepatocyte CLint [15] was 20 µL/min/1e6 cells and the hepatocyte CLint [16] was 39 µL/min/1e6 cells.
With Cc1cc(F)ccc1-c1c(Cc2ccc(/C=C/C(=O)O)cc2)c2ccc(CO)cc2oc1=O the Drug metabolism [20] was “metabolite_detected”, the IC50 [5] was 100 nM and the IC50 [9] was 1000 nM. It also gave a logD [12] of 1.2, a hepatocyte CLint [15] of 14 µL/min/1e6 cells and a hepatocyte CLint [16] of 81 µL/min/1e6 cells.
In the case of Cc1cc(F)ccc1-c1c(Oc2ccc(/C=C/C(=O)O)cc2)c2ccccc2oc1=O, the bioavailability [21] is reported as 47%, the IC50 [1] is reported as > 100000 nM and the Vd [3] is reported as 0.47 L/kg. For the same compound, the IC50 [5] was 72 nM, the pKa [22] was 5.3 and the IC50 [7] was 330 nM. For the same compound, the IC50 [9] was 248 nM, the fraction unbound [10] was 0.005 and the logD [12] was 2. For the same compound, the Papp A→B [13] was 47 ×10⁻⁶ cm/s, the fraction unbound [14] was 0.014 and the hepatocyte CLint [15] was 9 µL/min/1e6 cells. The hepatocyte CLint [16] was 27 µL/min/1e6 cells, the solubility thermodynamic at 24 h [17] was > 1500 µM and the clearance [18] was 23 mL/min/kg.
Work on Cc1cc(OC(F)(F)F)ccc1-c1c(Oc2ccc(/C=C/C(=O)O)cc2)c2ccccc2oc1=O yielded a bioavailability [21] of 35%, a Vd [3] of 1.7 L/kg and an IC50 [5] of 15 nM. The pKa [22] was 3.7, the IC50 [7] was 180 nM and the IC50 [9] was 100 nM. For the same compound, the fraction unbound [10] was 0.0016, the EC50 [11] was 20 nM and the EC50 [23] was > 3100 nM. It also gave a logD [12] of 2.5, a Papp A→B [13] of 39 ×10⁻⁶ cm/s and a fraction unbound [14] of 0.0032. For the same compound, the hepatocyte CLint [15] was 7 µL/min/1e6 cells, the hepatocyte CLint [16] was 19 µL/min/1e6 cells and the solubility thermodynamic at 24 h [17] was > 470 µM. It also gave a clearance [18] of 15 mL/min/kg.
